Bioassay records from PubChem.
This is a sample that favours compounds with a hit; in the whole collection about 4.1% have one here.
MEKK2mut PB1 HTS – MEK5 binding signal on mutant MEKK2 PB1, primary screen, biochemical, multiplex bead flow cytometry, Alexa488-MEK5 | actives 0.35% (n = 290,000) | AID 1530, 2009 | percent response, % at 10 µM | Alexa488-MEK5 binding to MEKK2 mutant; in the data active = percent response above about 24%, passing the limit was not always enough
HCV NS3 hel inh – inhibitors of HCV NS3 helicase, primary screen, biochemical, Cy5 molecular beacon fluorescence; Hepatitis C virus NS3 helicase; NS3 helicase DNA unwinding; inhibition, % at 10.9 µM; actives 0.56% (n = 290,000); AID 1800, 2009;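 active = inhibition above the mean of all tested compounds plus 3 SD, set per campaign, cut at about 35% in these data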;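 also: 0% = DMSO wells and 100% = thioflavine S control wells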
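Control set: DMSO versus 110 µM thioflavine S; Material: NS3 helicase fragment of HCV; Measured by: Cy5 fluorescence at 0 and 60 min, beacon hairpin quenching; Read-out basis: percent inhibition from t60/t0 fluorescence ratio; Times: reaction time 60 min, 25 °C; Repeats: single replicate; Compound dosing: single dose, 10.9 µM nominal final, DMSO 0.8% final.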
MEKK3 PB1 HTS – modulators of MEKK3-MEK5 PB1 binding, primary screen, biochemical, wildtype MEKK3, multiplex bead flow cytometry, Alexa488-MEK5. Mitogen-activated protein kinase kinase kinase 3 (Homo sapiens), Q99759. bead-based flow cytometry, Alexa488-MEK5 binding to MEKK3; actives lie on both sides; 0 = blocked by unlabeled MEK5, 100 = vehicle. binding response (% of control), % at 10 µM. actives 1.4% (n = 290,000);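 active = binding response more than 3 SD above or below the average of its plate-row segment, actives on both sides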;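 also: Alexa488 bead fluorescence after subtracting the streptavidin-only scavenger bead signal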
Target sequence (Q99759 whole entry, looked up): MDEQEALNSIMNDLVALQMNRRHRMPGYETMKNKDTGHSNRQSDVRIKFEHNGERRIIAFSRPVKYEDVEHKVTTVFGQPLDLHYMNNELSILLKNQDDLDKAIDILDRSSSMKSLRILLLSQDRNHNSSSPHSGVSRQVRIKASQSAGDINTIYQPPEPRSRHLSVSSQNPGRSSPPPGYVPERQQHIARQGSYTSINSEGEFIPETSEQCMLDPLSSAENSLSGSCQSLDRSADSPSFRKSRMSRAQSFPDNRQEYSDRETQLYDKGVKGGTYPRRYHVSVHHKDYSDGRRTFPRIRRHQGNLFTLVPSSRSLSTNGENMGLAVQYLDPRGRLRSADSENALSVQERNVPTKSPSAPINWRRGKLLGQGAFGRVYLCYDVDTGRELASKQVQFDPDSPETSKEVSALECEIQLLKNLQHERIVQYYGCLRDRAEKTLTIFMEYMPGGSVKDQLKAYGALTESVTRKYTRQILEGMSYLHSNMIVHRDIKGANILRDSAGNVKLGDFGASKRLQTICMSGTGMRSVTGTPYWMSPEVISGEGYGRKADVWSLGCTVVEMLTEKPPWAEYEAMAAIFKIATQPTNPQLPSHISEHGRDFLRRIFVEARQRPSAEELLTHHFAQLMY
DNA FID counter-1 – compounds displacing fluorescent DNA intercalator, primary screen, artefact control for HCV NS3 helicase inhibitor project, biochemical, FID fluorescence; actives 0.17% (n = 290,000); inhibition, % at 7.9 µM; AID 1845, 2009; DNA fluorescent intercalator displacement;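 also: 0% = vehicle and 100% = reference compound; higher means more ethidium bromide displaced from hairpin DNA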
T cruzi repl – inhibitors of intracellular T. cruzi growth, primary screen, luminescence, NIH3T3 host cells; T. cruzi beta-gal in NIH3T3, 90 h; inhibition, % (test concentration not listed); actives 1.4% (n = 300,000);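 active = mean inhibition across valid replicates above about 55%, limit read from the data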;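 also: signal also drops with host cell toxicity which is not excluded here; 0% = plate median of DMSO wells and 100% = zero luminescence signal; higher percent means less beta-gal luminescence so fewer parasites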
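Read-out: Parasite load inhibition, % | Test system: Mouse NIH/3T3 fibroblasts infected with β-gal-expressing T. cruzi Tulahuen C4 | Amount: 5,000 cells/well | Medium: DMEM, 2% fetal bovine serum | Signal: GalScreen β-gal luminescence, detergent lysis, 60 min | Timing: 3 h attach, ≥90 h co-culture | Also added: Tulahuen C4 trypomastigotes, 5000/well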
MEKK2 WT-MEK5 – modulators of MEK5 binding to wildtype MEKK2, primary screen, biochemical, multiplex bead flow cytometry, Alexa488-MEK5 | Alexa488-MEK5 binding to MEKK2 WT; actives lie on both sides | binding response (% of control), % at 10 µM | actives 1.1% (n = 290,000) | AID 1531, 2009; in the data active = binding response below about 67% or above about 130%
NS3 hel confirm – HCV NS3 helicase inhibitors, retest, confirmation, biochemical, Cy5 molecular beacon fluorescence, triplicate | NS3 helicase DNA unwinding | actives 31% (n = 1,600) | inhibition, % at 10.9 µM | shares compounds with HCV NS3 hel inh;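 active = inhibition above the mean of all tested compounds plus 3 SD, cutoff set per campaign, cut at about 36% in these data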
DNA FID counter-2 – compounds displacing fluorescent DNA intercalator, artefact control for HCV NS3 helicase inhibitor project, biochemical, FID fluorescence, triplicate; shares compounds with HCV NS3 hel inh; DNA fluorescent intercalator displacement; inhibition, % at 7.9 µM; actives 4% (n = 1,600); AID 1945, 2009;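 also: 0% = vehicle and 100% = reference compound; higher means more displacement of ethidium bromide from the DNA hairpin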
DNA FID DR – compounds displacing fluorescent intercalator from DNA, dose response, counter-screen for HCV NS3 helicase inhibitor project, biochemical, fluorescence; 120 tested, under 10 active; AID 2172, 2009; IC50, µM; fluorescent intercalator displacement from DNA; shares compounds with HCV NS3 hel inh; call rule not given here
An asterisk follows results filed as active. Rule as the data show it, unless noted: active = inhibition above about 37%; inactive = the rest.

What do the screens show for `Cc1nn(CC(=O)NCCc2cccs2)c(=O)c2nn(-c3ccccc3)c(C)c12`?
MEKK2mut PB1 HTS: 1; HCV NS3 hel inh: 49*; MEKK3 PB1 HTS: 100; DNA FID counter-1: -28; T cruzi repl: -1; MEKK2 WT-MEK5: 96; NS3 hel confirm: -10; DNA FID counter-2: -25

What do the screens show for `COc1ccccc1C(NC(C)=O)c1cc(Cl)c2cccnc2c1O` (stereo not drawn)?
MEKK2mut PB1 HTS: 5; HCV NS3 hel inh: 40*; MEKK3 PB1 HTS: 104; DNA FID counter-1: -23; T cruzi repl: 61*; MEKK2 WT-MEK5: 109; NS3 hel confirm: -8; DNA FID counter-2: -4

What do the screens show for `Oc1ccc(N=Nc2ccccc2C(F)(F)F)c2cccnc12`?
MEKK2mut PB1 HTS: 5; HCV NS3 hel inh: 49*; MEKK3 PB1 HTS: 98; DNA FID counter-1: -3; T cruzi repl: 55*; MEKK2 WT-MEK5: 100; NS3 hel confirm: 0; DNA FID counter-2: 3

How did Nc1nc(-c2ccco2)cs1 do in these assays?
MEKK2mut PB1 HTS: -6; HCV NS3 hel inh: 37*; MEKK3 PB1 HTS: 92; DNA FID counter-1: 0; T cruzi repl: -11; MEKK2 WT-MEK5: 93; NS3 hel confirm: -14; DNA FID counter-2: -1

What do the screens show for `CNC(=O)C(=O)NCC1OCCN1S(=O)(=O)c1ccc2c(c1)OCCO2` (stereo not drawn)?
HCV NS3 hel inh: 10; DNA FID counter-1: 1; T cruzi repl: -12

Results for Cc1ccc(C(=O)C2=C(O)C(=O)N(Cc3ccco3)C2c2cccc(Br)c2)o1 (stereo not drawn) ?
MEKK2mut PB1 HTS: 6; HCV NS3 hel inh: 101*; MEKK3 PB1 HTS: 101; DNA FID counter-1: -47; T cruzi repl: -5; MEKK2 WT-MEK5: 101; NS3 hel confirm: 92*; DNA FID counter-2: -33

What do the screens show for `CCOC(=O)c1c(C)oc2c(F)c(F)c(F)c(F)c2c1=O`?
MEKK2mut PB1 HTS: -4; HCV NS3 hel inh: 42*; MEKK3 PB1 HTS: 100; DNA FID counter-1: 0; T cruzi repl: -17; MEKK2 WT-MEK5: 98; NS3 hel confirm: 4; DNA FID counter-2: 26

What do the screens show for `O=C(Cc1cccc2ccccc12)NCCc1ccccc1`?
MEKK2mut PB1 HTS: 4; HCV NS3 hel inh: 15; MEKK3 PB1 HTS: 111; DNA FID counter-1: -20; T cruzi repl: -5; MEKK2 WT-MEK5: 110

What do the screens show for `CCOC(=O)c1sc2ncn(/N=C/N(C)C)c(=O)c2c1C`?
MEKK2mut PB1 HTS: 0; HCV NS3 hel inh: 41*; MEKK3 PB1 HTS: 95; DNA FID counter-1: -7; T cruzi repl: 3; MEKK2 WT-MEK5: 99; NS3 hel confirm: -5; DNA FID counter-2: 11

Results for Cc1cccc(NC(=O)c2sc(Cl)nc2C)c1C ?
MEKK2mut PB1 HTS: 0; HCV NS3 hel inh: -3; MEKK3 PB1 HTS: 100; DNA FID counter-1: 0; T cruzi repl: -13; MEKK2 WT-MEK5: 106
